Laboratory results from PMC3104004 (European Journal of Nuclear Medicine and Molecular Imaging, 2011).

How the values were obtained:
[1] = test system: kidney of PC-3-bearing mice; settings: PC-3-bearing athymic mice, 30 min after injection; ref 26 (Zheng et al.); cited from earlier work
[2] = test system: human prostate VCaP xenografts; assay: Dynamic PET scanning with quantitative VOI analysis in VCaP tumour-bearing mice; type: in vivo, male NMRI nu/nu mice
In short: (§1)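 Male NMRI nu/nu mice, 6–7 weeks old, inoculated s.c. in the right shoulder with ~5×10^6 VCaP or PC-3 cells in PBS. Under isoflurane/oxygen, prone, on a microPET with a heating mat. Test tracer 100 μl (8.1–1.2 MBq) given by tail-vein cannula; dynamic full-body scan for 20 min from injection. Tumour VOIs drawn manually, averaged over two analysts. %ID/g = VOI activity/injected dose ×100; steady-state taken from last 10 min; median, IQR; Mann-Whitney U.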

[3] = test system: PC-3 tumours; assay: Dynamic PET scanning with quantitative VOI analysis in PC-3 tumour-bearing mice; type: in vivo, male NMRI nu/nu mice; settings: tail vein injection 100 μl; last 10 min of 20 min scan; N = 3
In short: as §1

[4] = test system: VCaP tumour and preselected organs; assay: Ex vivo biodistribution in VCaP tumour-bearing mice; parameters: species or system male NMRI nu/nu mice; settings: 30 min after injection, 100 μl iv
In short: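 Done after PET. VCaP-bearing mice killed 60 min after i.v. tail-vein 68Ga-labelled bombesin-analogue tracer (300 pmol, 1.5–0.5 MBq), or 30 min after 18F-choline tracer (100 μl, 8.1–1.2 MBq). Gamma-counted: tumour, liver, heart, blood, muscle, tail, kidneys, pancreas and colon. %ID/g corrected for activity left in the tail; mean ± SD, four mice per tracer; unpaired t-test.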

For C[N+](C)([11CH3])CCO [^11C-choline], the kidney uptake [1] is given as 5.1 ± 1.8 %ID/g.

In the case of C[N+](C)(C[18F])CCO [^18F-FCH, N-[^18F]-fluoromethyl-N-(2-hydroxyethyl)-N,N-dimethylammonium], the “time at which tumour uptake reached a plateau phase” value ([2]; dynamic PET, VCaP tumour, after injection) is reported as “less than 10 min”, the “VCaP tumour uptake determined from PET at steady-state (plateau phase)” value ([2]; tail vein injection 100 μl, 8.1–1.2 MBq, 10–20 min after injection, N = 8) is reported as 1.6 ± 0.5 %ID/g and the “PC-3 tumour uptake from PET (plateau phase)” value [3] is reported as 1.2 ± 0.3 %ID/g. For the same compound, the uptake in blood ([4]; VCaP-bearing mice, N = 4) was 0.8 ± 0.1 %ID/g tissue, the uptake in heart ([4]; VCaP-bearing mice, N = 4) was 4.7 ± 0.5 %ID/g tissue and the uptake in kidneys ([4]; VCaP-bearing mice, N = 4) was 35.7 ± 4.1 %ID/g. The uptake in liver ([4]; VCaP-bearing mice, N = 4) was 13.0 ± 1.7 %ID/g tissue, the uptake in muscle ([4]; VCaP-bearing mice, N = 4) was 0.9 ± 0.2 %ID/g tissue and the “uptake in pancreas (GRPR-positive)” value ([4]; VCaP-bearing mice, N = 4) was 3.6 ± 1.0 %ID/g. For the same compound, the “VCaP tumour uptake (biodistribution)” value ([4]; ex vivo counting) was 2.1 ± 0.4 %ID/g.
